Rows were chosen to be rich in hits. Some 1.9% of all compounds tested hit in one or more screens of this group.
proCasp3 act: activators of human procaspase-3 D3A mutant, primary screen, biochemical, absorbance, PC-3 D3A mutant, single concentration. recombinant procaspase-3 D3A, Ac-DEVD-pNA absorbance 405 nm. activation, % at 8.5 µM. hit rate 0.11% among 330,000;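 active = activation above the mean of all tested compounds plus 3 SD, cut at about 21% in these data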
Target sequence (P42574 whole entry D9A/D28A/D175A): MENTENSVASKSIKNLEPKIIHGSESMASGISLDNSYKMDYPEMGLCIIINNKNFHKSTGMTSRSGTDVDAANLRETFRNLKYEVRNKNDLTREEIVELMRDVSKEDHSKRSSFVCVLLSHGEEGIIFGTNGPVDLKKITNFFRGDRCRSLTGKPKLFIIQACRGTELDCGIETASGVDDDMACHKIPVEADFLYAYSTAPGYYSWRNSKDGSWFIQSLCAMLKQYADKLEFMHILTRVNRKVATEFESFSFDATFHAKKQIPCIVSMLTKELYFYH
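Technique: 405 nm absorbance of p-nitroaniline, reads at 0 and 120 min; Test system: Procaspase-3 D3A mutant; Incubation: 1 h enzyme-compound preincubation, then 2 h substrate reaction, 25 °C; Repeats: singlicate, each compound tested once; Benchmarks: low control DMSO wells, high control DMSO plus 5 µM PC-3 D3A.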
sPLA2-III inh: human group III sPLA2 inhibitors, primary screen, biochemical, QFRET, BODIPY PC-A2 liposome substrate; inhibition, % at 12.2 µM; QFRET BODIPY PC-A2 liposome hydrolysis, fluorescence; hit rate 0.56% among 370,000; Group 3 secretory phospholipase A2 (Homo sapiens), Q9NZ20;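 active = inhibition above mean plus 3 SD of compounds lying within the high and low control bounds, cut at about 19% in these data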
PLCg1 inh: PLC-gamma1 enzyme inhibitors, primary screen, biochemical, fluorescence, purified enzyme; hit rate 0.84% among 370,000; 1-phosphatidylinositol 4,5-bisphosphate phosphodiesterase gamma-1 (Homo sapiens), P19174; inhibition, % at 12.2 µM; fluorogenic substrate
Arr AP2 block: inhibitors of beta-arrestin/AP2 binding, primary screen, biochemical, GPCR trafficking, flow cytometry; hit rate 0.31% among 340,000; FITC-arrestin peptide / GST-AP2 beads; AP2 beta2 appendage carries R879A mutation; inhibition, % at 10 µM;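 active = inhibition above a set limit, near 3 SD of compounds lacking own fluorescence, cut at about 54% in these data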
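test system = AP2 appendage R879A on GSH beads | buffer or medium = PBS plus Tween 20 (0.05%) and BSA (0.1%) | incubation = 12 min plus 1 h, RT | detection = bead flow cytometry, FITC channel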
proCasp7 act: procaspase-7 activators, primary screen, counter-screen for procaspase-3 activator project, biochemical, absorbance, HTS, human; Caspase-7 (Homo sapiens), P55210; recombinant procaspase-7, Ac-DEVD-pNA absorbance 405 nm; D23A/D198A/D206A triple mutant, cannot self-cleave; scale: DMSO 0, 5 µM enzyme 100; activation, % at 8.5 µM; hit rate 0.093% among 330,000; AID 463210, 2010;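 active = percent activation above the screen-wide mean plus 3 SD, cut at about 25% in these data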
Target sequence (P55210 whole entry D23A/D198A/D206A): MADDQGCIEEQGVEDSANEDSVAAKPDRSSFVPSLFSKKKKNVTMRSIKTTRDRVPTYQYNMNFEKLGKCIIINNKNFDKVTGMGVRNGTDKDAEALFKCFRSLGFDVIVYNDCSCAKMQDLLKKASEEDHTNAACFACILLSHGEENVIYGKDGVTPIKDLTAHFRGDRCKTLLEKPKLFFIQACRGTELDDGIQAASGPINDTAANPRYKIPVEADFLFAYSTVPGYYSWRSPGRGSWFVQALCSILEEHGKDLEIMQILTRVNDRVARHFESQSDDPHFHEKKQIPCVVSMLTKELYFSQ
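Detection: p-Nitroaniline absorbance at 405 nm, read at 0 and 120 min; system: Uncleavable procaspase-7 mutant enzyme; evaluation: % activation from two-timepoint absorbance difference, scaled to controls; times: 1 h enzyme–compound preincubation and 2 h substrate reaction, both 25 °C; buffer or medium: Zinc-free HEPES pH 7.4 with 300 mM NaCl, 0.01% Triton X-100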
PLC-beta3 inh: human PLC-beta3 inhibitors, primary screen, biochemical, fluorescence. 1-phosphatidylinositol 4,5-bisphosphate phosphodiesterase beta-3 (Homo sapiens), Q01970. Purified PLC-beta3, fluorogenic substrate. inhibition, % at 12.2 µM. hit rate 0.18% among 370,000; in the data active = inhibition above about 11%
PLCg1 ctr: PLC-gamma1 enzyme inhibitors, counter-screen for PLC-beta3 inhibitor project, biochemical, fluorescence; shares compounds with PLCg1 inh; purified PLC-gamma1, fluorogenic substrate; inhibition, % at 12.3 µM; hit rate 3.1% among 3,300; AID 743258, 2014
PLCb3 confirm: PLC-beta3 inhibitor confirmation, biochemical, fluorescence, purified enzyme; AID 743261, 2014; shares compounds with PLCg1 inh; fluorogenic substrate fluorescence; inhibition, % at 12.3 µM; hit rate 1% among 3,300; in the data active = inhibition above about 11%
Each line names hits and unclear results; the compound was inactive in the other large screens (follow-up assays come after a bar, where shown). Cut-off read from the data, not from the text of the source, unless noted: active = inhibition above about 9.5%; inactive = the rest.

Cc1c(C#N)c(NC(=O)c2cccc(Cl)c2)n(Cc2ccccc2)c1C	PLCg1 inh 9.9 | PLCg1 ctr inactive | PLCb3 confirm inactive
Cc1ccc(NC(=O)Cn2c(O)c(N=NC(N)=S)c3ccccc32)cc1	none
CCCOP(=O)(c1ccc(N(C)C)cc1)C(O)c1ccccc1OC (stereo not drawn)	PLCg1 inh 10 | PLCg1 ctr inactive | PLCb3 confirm inactive
CCCCCCC1CC(CSC(=N)N)OC1=O (stereo not drawn)	PLCg1 inh 10.6 | PLCg1 ctr inactive | PLCb3 confirm inactive
CN(C(=O)CS(=O)(=O)c1cccc(Cl)c1)c1ccccc1	PLCg1 inh 11 | PLCg1 ctr inactive | PLCb3 confirm inactive
CC(C)(C)N(NC(=O)Nc1ccc(Cl)cc1)C(=O)c1ccccc1	none
CC(C)OC(=O)c1ccccc1C(=O)c1ccc(N)c([N+](=O)[O-])c1	PLCg1 inh 9.8 | PLCg1 ctr inactive | PLCb3 confirm inactive
CC[C@H](CCCc1ccc(F)cc1)CN(Cc1ccc(OC)cc1)S(=O)(=O)c1ccc(C)cc1	none (no result: proCasp3 act, Arr AP2 block, proCasp7 act)
C=CCN1C(=O)[C@@H](CC(=O)NCCCC)[C@]2(C(=O)OCC)CCCCC/C=C/12	none (no result: proCasp3 act, Arr AP2 block, proCasp7 act)
Cc1ccccc1CN1CCCCC(NC(=O)c2ccc(Br)cc2)C1=O (stereo not drawn)	none (no result: proCasp3 act, Arr AP2 block, proCasp7 act)
O=[N+]([O-])c1cccnc1N1CCC(c2cc(-c3ccc(Cl)cc3Cl)n[nH]2)CC1	none
O=C1NC(=S)S/C1=C\c1ccc(SCc2ccco2)o1	none (no result: sPLA2-III inh, PLCg1 inh, PLC-beta3 inh)
COc1ccc(CNC(=O)C(=O)NCC(c2ccco2)N2CCOCC2)cc1 (stereo not drawn)	PLCg1 inh 10 | PLCg1 ctr inactive | PLCb3 confirm inactive
O=C(O)c1cccc(Nc2ccncc2[N+](=O)[O-])c1	PLCg1 inh 11 | PLCg1 ctr inactive | PLCb3 confirm inactive
Nc1ncnc2c1ncn2[C@@H]1O[C@H](COP(=O)(O)O)[C@@H](O)[C@H]1O	PLCg1 inh 39 | PLCg1 ctr 48 | PLCb3 confirm inactive
NC(=O)C1=CN([C@@H]2O[C@H](COP(=O)(O)OP(=O)(O)OC[C@H]3O[C@@H](n4cnc5c(N)ncnc54)[C@H](O)[C@@H]3O)[C@@H](O)[C@H]2O)C=CC1	PLCg1 inh 29 (no result: proCasp3 act, Arr AP2 block, proCasp7 act) | PLCg1 ctr 32 | PLCb3 confirm inactive
O=C(CS(=O)c1cccc(Cl)c1)Nc1ccccc1Cl (stereo not drawn)	PLCg1 inh 11 | PLCg1 ctr 11 | PLCb3 confirm inactive
CC(=O)N1CCN(C(=O)CSc2nc3cccnc3n2C)CC1	none (no result: proCasp3 act, Arr AP2 block, proCasp7 act)
Nc1nc2cc3c(cc2cc1C(=O)NCCc1c[nH]c2ccccc12)OCO3	none (no result: proCasp3 act, Arr AP2 block, proCasp7 act)
COCCN(Cc1ccccc1)C(=S)Nc1ccc(Cl)cc1	PLCg1 inh 13 | PLCg1 ctr inactive | PLCb3 confirm inactive
CC(CCc1ccccc1)NC(=O)c1cccs1 (stereo not drawn)	PLC-beta3 inh 12 | PLCg1 ctr inactive | PLCb3 confirm inactive
Cc1cccc(Oc2cc(NC(=O)Cn3cnc([N+](=O)[O-])n3)cc([N+](=O)[O-])c2)c1	PLCg1 inh 11 (no result: Arr AP2 block) | PLCg1 ctr inactive | PLCb3 confirm inactive
CCN(CC)C(=O)CSc1nnc2nnc3cc(Cl)ccc3n12	none
COc1ccccc1-c1cc(C(=O)Nc2ccc(F)cc2F)no1	PLCg1 inh 12 | PLCg1 ctr inactive | PLCb3 confirm inactive
COc1cc(NS(=O)(=O)c2ccc(NC(=S)NC(=O)c3ccco3)cc2)nc(OC)n1	none
CC(C)Cc1ccc(S(=O)(=O)N2CCN(c3ccccn3)CC2)cc1	none
CCC[C@H]1[C@@H](NC(=O)Nc2ccc3c(c2)OCO3)CC[C@@]23CCCN2C(=O)CCC[C@@H]13	none (no result: proCasp3 act, Arr AP2 block, proCasp7 act)
O=C(Nc1cccc(O)c1)c1ccc(S(=O)(=O)N2CCCCCC2)cc1	PLCg1 inh 11 (no result: proCasp3 act, proCasp7 act) | PLCg1 ctr inactive | PLCb3 confirm inactive
CCN1CCN(CC(=O)NC2CCCC2)C(=O)C1=O	PLCg1 inh 13 | PLCg1 ctr inactive | PLCb3 confirm inactive
Cc1ccc(Cn2c(=O)n(CCC(=O)NCc3ccc4c(c3)OCO4)c(=O)c3ccccc32)cc1	none
CCC(=O)NC(Nc1nc(C)cs1)(C(=O)OC)C(F)(F)F (stereo not drawn)	PLC-beta3 inh 11 | PLCg1 ctr inactive | PLCb3 confirm inactive
COc1cc(/C=N/NC(N)=S)ccc1OCC(=O)Nc1ccc(C)c(C)c1	none
CCCCn1c(N)c(N(CC)C(=O)c2ccccc2F)c(=O)[nH]c1=O	PLCg1 inh 12 | PLCg1 ctr inactive | PLCb3 confirm inactive
CCOc1ccccc1N(C)S(=O)(=O)c1ccc2c(c1)N(C(C)=O)CCO2	none
NCCC(=O)NC[C@H]1O[C@@H](n2cnc3c(N)ncnc32)[C@H](O)[C@@H]1O	none
Cc1cc(C)c(S(=O)(=O)N2CCOCC2)c(C)c1N(C)S(=O)(=O)c1ccccc1	none
C=CCN1C(=O)/C(=C/N(C)C)S/C1=N\S(=O)(=O)c1cccs1	PLC-beta3 inh 12 (no result: proCasp3 act, Arr AP2 block, proCasp7 act) | PLCg1 ctr inactive | PLCb3 confirm inactive
CC(C)[C@H]1CN=C2N(CCNC(=O)CCC3CCCCC3)[C@H](Cc3ccc(O)cc3)CN21	PLCg1 inh 17.7 | PLCg1 ctr inactive | PLCb3 confirm inactive
COc1ccc(N2C(=S)N=C(Nc3ccccc3)C23CCCCC3)cc1	PLCg1 inh 15 | PLCg1 ctr inactive | PLCb3 confirm inactive
CCc1ccccc1NC(=O)CC1SCCNC1=O (stereo not drawn)	PLCg1 inh 11 | PLCg1 ctr inactive | PLCb3 confirm inactive
CCc1c(-c2ccc(F)cc2)ncn1CCc1ccccc1OC	none (no result: proCasp3 act, Arr AP2 block, proCasp7 act)
CCn1c(SCC(=O)Nc2nc(C)c(C)s2)nnc1-c1cccnc1	PLCg1 inh 9.8 | PLCg1 ctr inactive | PLCb3 confirm inactive
